According to ChEMBL document CHEMBL4808255, “Design, synthesis, and target identification of new hypoxia-inducible factor 1 (HIF-1) inhibitors containing 1-alkyl-1H-pyrazole-3-carboxamide moiety” (Bioorg Med Chem, 2021):
Activity calls are given as the source filed them. The rule behind the calls is not given here.

Key:
[1] = molecular target: ATP synthase F(1) complex catalytic subunit beta, mitochondrial (Bos taurus) (UniProt P00829); assay: Inhibition of ATP5B in bovine heart mitochondrial solution assessed as complex V activity at 12.6 nM incubated for 2 hrs by spectrophotometry; settings: Mitochondria
Method in brief: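 Bovine heart mitochondria solution used as the ATP synthase (complex V) source. Compound was incubated 2 h at 25 °C with DMSO at 1.0%. Activity followed as consumption of supplemented NADH by absorbance at 340 nm on a spectrophotometer. Oligomycin was the positive control. n = 3; representative of three independent experiments; Student's t-test.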

HT-1080 = assay: Cytotoxicity against human HT-1080 cells assessed as reduction in cell viability incubated for 72 hrs by cell proliferation assay; assay type: functional, cell-based; settings: HT-1080, 72 h
Method in brief: (§1)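 Cells seeded at 1.5 × 10³ per well and grown 24 h, then exposed to solvent or serial dilutions of test compound for 72 h. Viability read with Cell Counting Kit-8. Triplicate wells (n = 3); representative of two independent experiments.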

HeLa S3 = assay: Cytotoxicity against human HeLa S3 cells assessed as reduction in cell viability incubated for 72 hrs by cell proliferation assay; assay type: functional, cell-based; settings: HeLa S3, 72 h; method in brief: as §1
[2] = Drug localization in mitochondria of human HeLa cells at 1 uM incubated for 3 hrs by MitoTracker Red CMXRos and Hoechst 33342 staining based assay; assay type: ADME
Method in brief: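 HeLa cells exposed 3 h to 1 μM BODIPY-FL fluorescent probe. MitoTracker Red CMXRos (100 nM) and Hoechst 33342 (10 μM) added, then cells fixed and imaged by fluorescence microscopy.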

[3] = molecular target: T1, Hypoxia-inducible factor 1-alpha (Homo sapiens, UniProt Q16665); assay: Inhibition of hypoxia-induced HIF1 alpha transcriptional activity in human HeLa cells transfected with luciferase reporter containing of HRE assessed as reduction in luciferase activity incubated for 1 hrs under normoxic condition followed by incubation under hypoxic condition for 24 hrs by luciferase reporter gene assay; assay type: cell-based
HeLa [4] = assay: Inhibition of mitochondrial complex V in human HeLa cells assessed as reduction in oxygen consumption rate at 0.1 to 1 uM for 1.5 hrs cells pretreated with FCCP/antimycin A/rotenone by XF mito stress test assay; assay type: cell-based; settings: dose 0.1-1 µM
Method in brief: (§2)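 HeLa cells at 80–90% confluency equilibrated 1.5 h at 37 °C without CO₂. OCR recorded at baseline and after sequential injections: compound (0.1, 1, 10 μM) or oligomycin 0.5 μM, then FCCP 0.5 μM, then rotenone/antimycin A (0.5 μM each). Seahorse XF analyzer; n = 6, mean ± SEM.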

[5] = molecular target: ATP synthase F(1) complex catalytic subunit beta, mitochondrial (Bos taurus) (UniProt P00829); assay: Inhibition of ATP5B in bovine heart mitochondrial solution assessed as complex V activity at 10 to 100 nM incubated for 2 hrs by spectrophotometry; settings: Mitochondria, dose 10-100 nM
Method in brief: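 Complex V activity measured in bovine heart mitochondria solution with ATP synthase. Compound at 10 and 100 nM; DMSO 1.0% vehicle; oligomycin 12.6 μM as positive control. Incubated 2 h at 25 °C, monitoring absorbance at 340 nm for NADH consumption. n = 3; representative of three experiments; Student's t-test.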

[6] = molecular target: T1, Hypoxia-inducible factor 1-alpha; assay: Inhibition of hypoxia-induced HIF1 alpha transcriptional activity in human HeLa cells at 3 uM incubated for 1 hrs under normoxic condition followed by incubation under hypoxic condition for 24 hrs by quantitative RT-PCR analysis; assay type: cell-based; settings: time 25.0 hrs
[7] = molecular target: T1, Hypoxia-inducible factor 1-alpha; assay: Inhibition of hypoxia-induced HIF1 alpha transcriptional activity in human HeLa cells assessed as reduction in VEGF mRNA level at 3 uM incubated for 1 hrs under normoxic condition followed by incubation under hypoxic condition for 24 hrs by quantitative RT-PCR analysis; assay type: cell-based; settings: time 25.0 hrs
HeLa [8] = assay: Inhibition of mitochondrial complex V in human HeLa cells assessed as reduction in oxygen consumption rate at 0.1 to 1 uM for 1.5 hrs by XF mito stress test assay; assay type: cell-based; settings: dose 0.1-1 µM; method in brief: as §2
[9] = molecular target: ATP synthase F(1) complex subunit beta, mitochondrial (Homo sapiens) (UniProt P06576); assay: Competitive binding affinity to ATP5B in human HeLa cell mitochondrial fraction in presence of KUSC-5051 by LC-MS/MS analysis; settings: Mitochondria
Method in brief: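 HeLa S3 lysate fractionated into debris (1 mg/mL), mitochondrial (0.8 mg/mL) and cytosol (0.6 mg/mL) fractions. Fractions incubated with DMSO or 300 μM competitor, with or without 30 μM photoaffinity probe, 1 h at 37 °C, then UV 365 nm for 30 min. Click labeling, NeutrAvidin enrichment, SDS-PAGE. The ~60 kDa band was trypsin-digested 12 h at 37 °C for LC-MS/MS, with confirmation by anti-ATP5B western blot.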

[10] = molecular target: T1, Hypoxia-inducible factor 1-alpha; assay: Inhibition of hypoxia-induced HIF1 alpha transcriptional activity in human HeLa cells assessed as HIF1alpha protein level incubated for 1 hrs under normoxic condition followed by incubation under hypoxic condition for 24 hrs by Western blotting analysis; assay type: cell-based; settings: time 25.0 hrs
[11] = molecular target: T1, Hypoxia-inducible factor 1-alpha; assay: Inhibition of hypoxia-induced HIF1 alpha transcriptional activity in human HeLa cells assessed as reduction in CA9 mRNA level at 3 uM incubated for 1 hrs under normoxic condition followed by incubation under hypoxic condition for 24 hrs by quantitative RT-PCR analysis; assay type: cell-based; settings: time 25.0 hrs

Row | Structure (SMILES) | IC50 [3] | other results
1 | CC[C@@H]1/C=C/C=C/C[C@H](C)[C@@H](O)[C@](C)(O)C(=O)[C@H](C)[C@@H](O)[C@H](C)C(=O)[C@H](C)[C@@H](O)[C@H](C)/C=C/C(=O)O[C@H]2[C@@H](C)[C@@H](CC1)O[C@@]1(CC[C@@H](C)[C@@H](C[C@@H](C)O)O1)[C@@H]2C |  | inhibition [1]: Active; IC50 (HT-1080): < 0.1 µM; IC50 (HeLa S3): 5.3 µM
2 | Cc1cc(C)n2c1C=C1C=C(CCC(=O)Nc3cnn(Cn4ccc(C(=O)Nc5ccc(C(F)(F)F)cc5)n4)c3)C=[N+]1[B-]2(F)F |  | Drug uptake [2]: Active
3 | O=C(Nc1ccc(Br)cc1)c1ccn(Cn2cnc([N+](=O)[O-])c2)n1 | 58 µM | 
4 | CC(C)C(=O)Nc1cnn(Cn2ccc(C(=O)Nc3ccc(C(F)(F)F)cc3)n2)c1 | 6.9 µM | 
5 | O=C(Nc1ccc(Cl)cc1Cl)c1ccn(Cn2cc([N+](=O)[O-])cn2)n1 | 35 µM | 
6 | O=C(Nc1ccc(Br)cc1)c1ccn(Cn2ccnc2)n1 | 34 µM | 
7 | O=C(Nc1cccc(Br)c1)c1ccn(Cn2cc([N+](=O)[O-])cn2)n1 | 35 µM | 
8 | O=C(Nc1ccc(C(F)(F)F)cc1)c1ccn(Cn2cc([N+](=O)[O-])cn2)n1 | 18 µM | 
9 | O=C(Nc1ccccc1)c1ccn(Cn2cc([N+](=O)[O-])cn2)n1 | > 100 µM | 
10 | CC(=O)Nc1cnn(Cn2ccc(C(=O)Nc3ccc(C(F)(F)F)cc3)n2)c1 | 5.5 µM | 
11 | O=C(Nc1ccc(Cl)c(Cl)c1)c1ccn(Cn2cc([N+](=O)[O-])cn2)n1 | 13 µM | 
12 | O=C(Cc1ccccc1)Nc1cnn(Cn2ccc(C(=O)Nc3ccc(C(F)(F)F)cc3)n2)c1 | 1.4 µM | 
13 | O=C(Nc1ccc(Br)cc1)c1ccn(Cn2cc([N+](=O)[O-])cn2)n1 | 18 µM | 
14 | CC(=O)Nc1cnn(Cn2ccc(C(=O)Nc3ccc(Br)cc3)n2)c1 | 14 µM | 
15 | CCC(=O)Nc1cnn(Cn2ccc(C(=O)Nc3ccc(C(F)(F)F)cc3)n2)c1 | 1.2 µM | inhibition (HeLa [4]): Active; inhibition [5]: Active; inhibition [6]: Active; inhibition [7]: Active; inhibition (HeLa [8]): Active; IC50 (HT-1080): 0.6 µM; Activity [9]: Active; inhibition [10]: Dose-Dependent Effect; inhibition [11]: Active; IC50 (HeLa S3): 34.5 µM
16 | CCCNc1cnn(Cn2ccc(C(=O)Nc3ccc(C(F)(F)F)cc3)n2)c1 | 1.2 µM | 
17 | C#CCCCC1(CCC(=O)Nc2cnn(Cn3ccc(C(=O)Nc4ccc(C(F)(F)F)cc4)n3)c2)N=N1 |  | Activity [9]: Active
18 | O=C(Nc1ccc(Br)cc1)c1ccn(Cn2cccn2)n1 | 66 µM | 
19 | O=C(Nc1ccccc1O)c1ccn(Cn2cc([N+](=O)[O-])cn2)n1 | > 100 µM | 
20 | O=C(Nc1ccc(Cl)cc1)c1ccn(Cn2cc([N+](=O)[O-])cn2)n1 | 20 µM | 
21 | O=C(Nc1ccc(Br)cc1)c1ccn(Cn2ccc([N+](=O)[O-])c2)n1 | 27 µM | 
22 | O=C(Nc1ccc(F)cc1F)c1ccn(Cn2cc([N+](=O)[O-])cn2)n1 | 81 µM | 
23 | CC(C)c1ccc(NC(=O)c2ccn(Cn3cc([N+](=O)[O-])cn3)n2)cc1 | 21 µM | 
24 | COc1ccc(NC(=O)c2ccn(Cn3cc([N+](=O)[O-])cn3)n2)cc1 | > 100 µM | 
25 | CCCC(=O)Nc1cnn(Cn2ccc(C(=O)Nc3ccc(C(F)(F)F)cc3)n2)c1 | 1.8 µM | 
26 | Nc1cnn(Cn2ccc(C(=O)Nc3ccc(Br)cc3)n2)c1 | 20 µM | 
27 | O=C(Nc1ccc(F)cc1)c1ccn(Cn2cc([N+](=O)[O-])cn2)n1 | 28 µM | 
28 | O=C(Nc1cccc(C(F)(F)F)c1)c1ccn(Cn2cc([N+](=O)[O-])cn2)n1 | 33 µM | 
29 | O=C(Nc1ccccc1Br)c1ccn(Cn2cc([N+](=O)[O-])cn2)n1 | 45 µM | 
